Measured values reported in ChEMBL document CHEMBL2057162, “Synthesis and antitumor efficacy of a β-glucuronidase-responsive albumin-binding prodrug of doxorubicin” (J Med Chem, 2012).

What was measured:
Mus musculus [1] = assay: Nephrotoxicity in C57BL/6 mouse xenografted with mouse LLC cells at 13.7 umol/kg, iv administered on day 4 and day 11 after tumor transplantation measured on day 17 by hematoxylin eosin staining method; format: toxicity, organism-based; conditions: in vivo
Procedure, shortened: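 Kidneys from LLC-bearing mice dosed iv on days 4 and 11 were sectioned and stained with hematoxylin eosin. Renal tissue examined microscopically alongside untreated controls.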

MDA-MB-231 = assay: Antiproliferative activity against human MDA-MB-231 cells after 48 hrs by XTT assay; format: functional, cell-based; conditions: MDA-MB-231, 48 h
Procedure, shortened: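 Human MDA-MB-231 tumour cells were exposed to drug for 48 h, with or without β-glucuronidase added to the culture medium. Viability read-out gave IC50 in nM. Highest prodrug concentration tested was 2 μM.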

[2] = Antiproliferative activity against human U87MG cells after 48 hrs by XTT assay; format: functional, cell-based, U-87MG ATCC; conditions: U-87 MG
Procedure, shortened: (§1)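 Human H290, MDA-MB-231 and U87-MG and murine LLC tumour cell lines treated 48 h, with or without β-glucuronidase in the culture medium. IC50 derived from cell viability assays; highest tested dose 2 μM.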

[3] = test system: Lewis lung carcinoma cell line; assay: Antitumor activity against mouse LLC cells xenografted in C57BL/6 mouse assessed as decrease in tumor volume at 13.7 umol/kg, iv administered on day 4 and day 11 after tumor transplantation measured on day 17; format: functional
Procedure, shortened: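 Murine LLC tumours grown subcutaneously in mice. Two iv injections on days 4 and 11 after transplantation: doxorubicin 2 × 13.7 μmol/kg, glucuronide prodrugs 2 × 43.6 μmol/kg. T/C = mean relative tumour volume of treated group / mean relative tumour volume of control group. Minimal T/C reported with the day it was reached; 8 mice per group.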

[4] = Antiproliferative activity against human NCI-H290 cells after 48 hrs by XTT assay; format: functional, cell-based; conditions: NCI-H290, 48 h; procedure, shortened: as §1
Mus musculus [5] = assay: Toxicity in C57BL/6 mouse xenografted with mouse LLC cells assessed as change in body weight at 13.7 umol/kg, iv administered on day 4 and day 11 after tumor transplantation measured on day 17; format: organism-based; conditions: in vivo
Procedure, shortened: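 Subcutaneous murine LLC-bearing mice given two iv doses on days 4 and 11 after transplantation: 2 × 13.7 μmol/kg doxorubicin or 2 × 43.6 μmol/kg prodrug. Body weight change (%) and mortality recorded, 8 mice per group.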

[6] = test system: Lewis lung carcinoma cell line; assay: Antiproliferative activity against mouse LLC cells after 48 hrs by XTT assay; format: functional, cell-based; procedure, shortened: as §1

- IC50 (MDA-MB-231): 340 nM
- IC50 [6]: 207 nM
Compound: COc1cccc2c1C(=O)c1c(O)c3c(c(O)c1C2=O)C[C@@](O)(C(=O)CO)C[C@@H]3O[C@H]1C[C@H](N)[C@H](O)[C@H](C)O1 [DOXORUBICIN]
- Activity (Mus musculus [1]): Toxic
- IC50 [2]: 790 nM
- T/C [3]: 31%
- IC50 [4]: 320 nM
- Activity (Mus musculus [5]): -21%
